This is a sample that favours compounds with a hit; in the whole collection about 3.5% have one here.
MrgX1 ag = agonists of human MrgX1 receptor, primary screen, HEK293 cells, Fluo-4 calcium flux. Mas-related G-protein coupled receptor member X1 (Homo sapiens), Q96LB2. actives 0.44% (n = 310,000). B-score at 10 µM. Fluo-4 calcium fluorescence, agonist mode; hits give high values;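 active = calcium response B-score plate-corrected fluorescence ratio at least 3 library SD, with starting fluorescence B-score inside 5 SD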
Target sequence (Q96LB2 whole entry, looked up): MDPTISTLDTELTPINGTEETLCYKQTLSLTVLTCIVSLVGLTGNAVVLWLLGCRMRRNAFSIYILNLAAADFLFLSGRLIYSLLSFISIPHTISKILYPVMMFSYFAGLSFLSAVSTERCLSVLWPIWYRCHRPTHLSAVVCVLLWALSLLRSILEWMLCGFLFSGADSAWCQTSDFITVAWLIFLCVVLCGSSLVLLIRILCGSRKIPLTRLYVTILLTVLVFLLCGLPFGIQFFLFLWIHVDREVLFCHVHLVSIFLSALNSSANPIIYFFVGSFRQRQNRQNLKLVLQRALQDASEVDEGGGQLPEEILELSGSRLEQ
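System – MrgX1-expressing HEK293 cells · Incubation – cells plated overnight, dye loaded 0.5 h 37 °C, 0.5 h room temperature · Technique – kinetic Fluo-4 NW fluorescence of intracellular calcium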
MrgX1 PAM = positive allosteric modulators of MrgX1, primary screen, HEK293 cells, Fluo-4 calcium flux; B-score at 10 µM; FDSS; hits give high values; Mas-related G-protein coupled receptor member X1 (Homo sapiens), Q96LB2; AID 588675, 2011; actives 0.63% (n = 310,000);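 active = plate-corrected calcium response at least 3 library SD above typical, normal starting fluorescence, not activating the receptor alone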;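 also: compound read alongside a low EC10 to EC30 dose of BAM8-22 agonist; peak minus trough fluorescence over baseline measured at the second addition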
RGS4 block = RGS4 inhibitors, primary screen, cell-based, HEK293 M3R inducible RGS4, calcium flux; actives 0.45% (n = 310,000); Regulator of G-protein signaling 4 (Homo sapiens), P49798; B-score at 10 µM; Fluo-4 calcium flux; hits give high values; triggered by carbachol at its EC20;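 active = B-score, a plate-corrected calcium signal, over three deviations above library mean, with baseline fluorescence within five deviations of library mean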;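 also: RGS4 expression induced by doxycycline in cells with stable M3 receptor; B-score is computed from the integrated fluorescence ratio over baseline after carbachol; higher B-score means a larger calcium signal and so more RGS4 inhibition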
Target sequence (P49798 whole entry, looked up): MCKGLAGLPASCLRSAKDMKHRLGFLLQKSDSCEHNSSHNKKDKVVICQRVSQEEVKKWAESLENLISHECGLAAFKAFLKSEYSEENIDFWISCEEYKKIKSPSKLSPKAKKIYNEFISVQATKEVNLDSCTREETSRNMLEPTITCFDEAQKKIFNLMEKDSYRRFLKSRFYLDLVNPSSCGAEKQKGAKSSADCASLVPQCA
RGS4 pot = RGS4 potentiators or activators, primary screen, cell-based, HEK293 M3R inducible RGS4, calcium flux; actives 0.92% (n = 310,000); B-score at 10 µM; AID 463111, 2010; carbachol calcium flux Fluo4; hits give low values;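 active = B-score of the integrated calcium signal more than 4 SD below the library mean, with starting fluorescence not abnormally high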;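 also: negative B-score means reduced calcium response which marks RGS4 activation or potentiation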
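Assay system: HEK293 FlpIn-TREx cells, stable M3R, doxycycline-inducible RGS4 / Probe or stimulus: carbachol, ECmax concentration / Times: overnight RGS4 induction, 30 min dye load 37 °C, 20 min compound RT / Signal: kinetic calcium fluorescence imaging with Fluo4-AM dye, 2 µM / Measure: Agonist-evoked peak-minus-minimum fluorescence over baseline, integrated ratio, B score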
MrgX1 antag = antagonists of human MrgX1 receptor, primary screen, HEK293 cells, Fluo-4 calcium flux; Mas-related G-protein coupled receptor member X1 (Homo sapiens), Q96LB2; BAM8-22 antagonism; hits give low values; B-score at 10 µM; actives 1.3% (n = 310,000); AID 588676, 2011;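 active = calcium-response B-score plate-corrected more than 3 library SD below zero, starting fluorescence within 5 deviations, no agonist response on first addition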;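 also: peak minus trough fluorescence over baseline after final BAM8-22 challenge near maximal dose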
Numbers stand for hits; – = inactive; · = no result given.

SMILES | MrgX1 ag | MrgX1 PAM | RGS4 block | RGS4 pot | MrgX1 antag
O=C1S/C(=C\c2ccc(N3CCOCC3)o2)C(=O)N1c1ccccc1 | – | – | – | -7.62 | –
CCn1c(=O)c(C(=O)Nn2c(C)nc3ccccc3c2=O)c(O)c2ccccc21 | – | – | – | – | –
CC1(C(=O)O)CCC(C(=O)NNC(=O)c2ccccc2Cl)C1(C)C (configuration not stated) | – | – | – | – | –
CC(C)c1nc2sc3c(=S)nc[nH]c3c2c2c1CCC2 | – | – | – | – | –
Cn1c2ccccc2c(=O)c2c(=O)n(Cc3ccco3)c(-c3ccc(Cl)cc3Cl)nc21 | – | – | – | – | –
COc1nc(N(c2ccccc2)c2ccccc2)nc(-n2ccnc2)n1 | – | 12 | – | – | –
CCOc1ccccc1/C=C/c1nc2ccccc2[nH]c1=O | – | – | – | – | –
Cc1cccc(-c2ocnc2C(=O)N2CCN(C(=O)c3cccs3)CC2)c1 | – | – | – | – | –
Cc1ccc(C2C=C(c3ccccc3)Nc3ncnn32)cc1 (configuration not stated) | – | 7.8 | – | – | –
Cc1ccc(OC(=O)C2c3ccccc3Oc3ccccc32)cc1C | – | – | – | -7.8 | –
COCCN=c1scc(-c2ccc3c(c2)NC(=O)CO3)n1/N=C(\C)c1ccc(O)cc1 | – | – | – | – | -5.4
CC(Oc1ccc(Cl)cc1Cl)c1nc(-c2ccc(NC(=O)c3ccco3)cc2)no1 (configuration not stated) | – | – | – | – | -5
O=C(C1CCCO1)N1CCN(C(=S)Nc2cc(F)cc(F)c2)CC1 (configuration not stated) | – | – | – | – | –
CCNC(=S)N/N=C/c1sccc1C | – | – | – | – | –
O=C1C=CC(=O)N1c1cccc(-c2ccccc2)c1 | – | – | – | -9.5 | –
COc1ccc(OC)c(/C=C2\Oc3cc(OCC(=O)N4CC(O)C[C@H]4C(=O)O)ccc3C2=O)c1 (some centres not stated) | – | 13.9 | – | – | –
O=C1NC2(CCCCC2)C(=O)N1Cc1ccc([N+](=O)[O-])cc1 | – | – | – | – | -7.2
Cc1ccc(OC(C)C(=O)Nc2ccc(S(=O)(=O)Nc3nccs3)cc2)cc1 (configuration not stated) | – | – | – | – | –
CCN(CC)CCNC(=O)c1cccc(NC(=O)C(=O)c2cc(Br)ccc2NC(C)=O)c1 | – | – | – | – | –
Cc1cccc(C)c1OCc1cc(C(=O)N2CCC(C3CCCCC3)C2)no1 (configuration not stated) | – | – | – | -7.58 | –
COc1ccc(C(=O)Nc2ccccc2C(=O)N/N=C/c2ccncc2)cc1OC | – | – | – | – | –
COc1cc(C2NCCc3c2[nH]c2ccccc32)ccc1OC(C)C (configuration not stated) | – | – | – | – | –
COc1ccc(-c2n(CC(=O)OC3CC(C)CCC3C(C)C)c3ccccc3[n+]2C)cc1 (configuration not stated) | · | · | – | -7.3 | ·
Cc1ccc(OCCCCN2CCC(C)CC2)cc1 | – | – | – | -7.2 | –
CSc1ccc(C(=O)C2CCCN(C(=O)CCc3c(C)nn(C)c3C)C2)cc1 (configuration not stated) | – | – | – | – | –
SMILES | MrgX1 ag | MrgX1 PAM | RGS4 block | RGS4 pot | MrgX1 antag
O=C(NCC(c1cccnc1)N1CCN(c2ccc(F)cc2)CC1)c1ccccc1 (configuration not stated) | – | – | – | – | –
COc1ccc(-n2c(C)cc(/C=C(\C#N)C(=O)NCc3ccco3)c2C)cc1 | – | – | – | – | -4.9
COc1ccc(C)cc1NC(=O)Nc1ccc2c(c1)CCC2 | – | – | – | – | –
COc1ccc(CN(C(=O)CSc2nnc(-c3ccccc3F)o2)c2ccc(F)cc2)cc1 | – | – | – | -7.8 | –
CN1CCN(C(=O)c2ccccc2Nc2ccc(SC(F)F)cc2)CC1 | – | – | – | – | –
O=C(N/N=C/c1cn(-c2cccs2)nc1-c1ccccc1)c1ccccc1O | – | – | – | – | -8.3
Cc1cc(C)c2c(n1)SCC(=O)N2CC(=O)Nc1cc(F)ccc1F | – | – | – | – | –
CNc1nc(C)nc(-n2nc(C)cc2C)n1 | – | – | – | – | –
CC1=NN(/C(=N\c2nnc(C)s2)Nc2ccc(C)cc2)[C@H](c2ccc(C)cc2)S1 | 29.8 | – | – | – | –
O=C(NCc1cccc(Cl)c1)c1cccc(OC2CCN(C(=O)C3CC3)CC2)c1 | – | – | – | – | -5.6
Cc1nn(-c2ccccc2)c(C)c1NC(=O)COC(=O)c1cc(Br)ccc1O | – | – | – | -7.2 | –
COc1ccc(C(=O)NCCS(=O)(=O)NC2CCCC2)cc1 | – | – | – | – | –
CCN1/C(=C/c2ccc3cc(C)ccc3[n+]2CC)Sc2ccc3sccc3c21 | 39 | – | – | – | –
COc1ccccc1N(CC(=O)NC1CC2CCC1C2)S(=O)(=O)c1ccc(C)cc1 (configuration not stated) | – | – | – | – | –
Cc1ccc(C)c(C(=O)C(C)Sc2nc3nn(-c4ccccc4)c(=O)c-3c3n2CCCCC3)c1 (configuration not stated) | – | – | – | – | –
CC(C)(C)c1ccc(OCCCNC2CCCC2)cc1 | – | – | – | -7.4 | –
CC(C)=CCOc1ccc2c(C)c(CC(=O)N3C[C@H]4C[C@@H](C3)c3cccc(=O)n3C4)c(=O)oc2c1C | – | – | – | – | –
O=C1/C(=C\c2ccc(O)cc2)SC(=S)N1/N=C/c1ccc(O)cc1 | 39 | – | – | – | –
Cc1cccc(C(=O)Nc2ccccc2C(=O)OCC(=O)Nc2ccc(C#N)cc2)c1 | – | – | – | – | –
C/C(=N\NC(=O)c1ccc(Cn2cc([N+](=O)[O-])cn2)o1)c1cccc(NC(=O)C(C)C)c1 | – | – | – | – | -5.6
COc1ccc(/C=C\C(=O)Oc2cccc(/C=N/NC(=O)Cc3ccc(OC)c(OC)c3)c2)cc1 | – | – | – | – | -5.5
CCCCOc1ccc2c(c1)/C(=C(\C(Cl)=C(Cl)Cl)[N+](=O)[O-])N2 | 34 | – | – | – | –
O=C(Nc1ccc(F)cc1)C1CCCN(S(=O)(=O)c2ccc3[nH]c(=O)ccc3c2)C1 (configuration not stated) | – | – | – | – | –
CCOc1cc(/C=N/Nc2nc(-c3cccc(S(=O)(=O)N4CCCC4)c3)cs2)ccc1O | – | – | – | -8.8 | –
